Activity calls are given as the source filed them. The rule behind the calls is not given here.
Experiments:
MDA-MB-231 [1] = test: Antiproliferative activity against ER-independent human MDA-MB-231 cells after 72 hrs by MTT assay; assay type: functional, cell-based; conditions: MDA-MB-231, 72 h
Method in brief: (§1)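 Cells seeded at 2.5×10^4 cells/mL, held 24 h at 37°C, then dosed from ethanol stocks over 1 nM–100 μM for 72 h; vehicle 1% v/v ethanol. MTT added to 1 mg/mL final, 2 h in dark at 37°C, DMSO solubilisation 20 min RT, absorbance read. Viability set relative to untreated controls; IC50 from % viability vs concentration. Triplicate wells, ≥3 experiments, mean ± SEM. MCF-7 grown in MEM with 10% FBS, 2 mM glutamine and 1% non-essential amino acids; MDA-MB-231 grown in DMEM with 10% FBS and 2 mM glutamine.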

MDA-MB-231 [2] = test: Antiproliferative activity against ER-independent human MDA-MB-231 cells assessed as cell death at 10 uM after 72 hrs by LDH assay
MCF7 [3] = test: Antiproliferative activity against ER expressing human MCF7 cells after 72 hrs by MTT assay; assay type: functional, cell-based; conditions: MCF7, 72 h; method in brief: as §1
MCF7 [4] = test: Cell cycle arrest in human MCF7 cells assessed as accumulation at S phase at 500 nM after 48 hrs by propidium iodide staining based flow cytometric analysis (reference value: 8.77+/-0.9%); assay type: functional
MCF7 [5] = test: Antimitotic activity in human MCF7 cells assessed as mitotic catastrophe at 500 nM after 16 hrs using DAPI staining based immunofluorescence analysis; assay type: functional, cell-based
Method in brief: (§2)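 MCF-7 cells seeded at 1×10^5 per well on chamber glass slides, exposed 16 h (vehicle 1% v/v ethanol). Permeabilised with 0.1% Triton X-100 in PBS, fixed in methanol 30 min at -20°C, blocked in 5% BSA. Stained with DM1A anti-tubulin (1:20, 1 h RT), then FITC rabbit anti-mouse (1:200, 1 h RT). Mounted with DAPI and imaged by confocal microscopy; three separate experiments.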

MCF7 [6] = test: Effect on microtubule network in human MCF7 cells assessed as microtubule depolymerization at 500 nM after 16 hrs by confocal microscopic analysis; assay type: functional, cell-based; method in brief: as §2
MCF7 [7] = test: Cell cycle arrest in human MCF7 cells assessed as accumulation at G2/M phase at 500 nM after 48 hrs by propidium iodide staining based flow cytometric analysis (reference value: 52.02+/-5.9%); assay type: functional
MCF7 [8] = test: Cell cycle arrest in human MCF7 cells assessed as accumulation at sub-G1 phase at 500 nM after 48 hrs by propidium iodide staining based flow cytometric analysis (reference value: 1.65+/-0.38%); assay type: functional
Bos taurus = species: Bos taurus; test: Inhibition of bovine tubulin polymerization at 10 uM after 60 mins by spectrophotometric analysis
Method in brief: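 Purified bovine brain tubulin in G-PEM buffer (80 mM PIPES pH 6.9, 0.5 mM MgCl2, 1 mM EGTA, 1 mM GTP, 10.2% glycerol) was mixed with drug at 10 μM or 1% ethanol vehicle. Assembly was started by warming from 4 to 37°C and turbidity read at 340 nm every 30 s for 60 min at 37°C. Run in triplicate.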

MCF7 [9] = test: Cell cycle arrest in human MCF7 cells assessed as appearance of polyploidy at 500 nM after 48 hrs by propidium iodide staining based flow cytometric analysis (reference value: 8.33+/-2.5%); assay type: functional
MCF7 [10] = test: Cell cycle arrest in human MCF7 cells assessed as accumulation at G1 phase at 500 nM after 48 hrs by propidium iodide staining based flow cytometric analysis (reference value: 60.22+/-3.1%); assay type: functional
MCF7 [11] = test: Antiproliferative activity against ER expressing human MCF7 cells assessed as cell death at 10 uM after 72 hrs by LDH assay
MCF7 [12] = test: Antimitotic activity in human MCF7 cells assessed as mitotic catastrophe at 100 nM after 16 hrs using DAPI staining based immunofluorescence analysis; assay type: functional, cell-based; method in brief: as §2
MCF7 [13] = test: Effect on microtubule network in human MCF7 cells assessed as microtubule depolymerization at 100 nM after 16 hrs by confocal microscopic analysis; assay type: functional, cell-based; method in brief: as §2
MCF7 [14] = test: Cell cycle arrest in human MCF7 cells assessed as accumulation at S phase at 100 nM after 48 hrs by propidium iodide staining based flow cytometric analysis (reference value: 8.77+/-0.9%); assay type: functional
MCF7 [15] = test: Cell cycle arrest in human MCF7 cells assessed as accumulation at sub-G1 phase at 100 nM after 48 hrs by propidium iodide staining based flow cytometric analysis (reference value: 1.65+/-0.38%); assay type: functional
MCF7 [16] = test: Cell cycle arrest in human MCF7 cells assessed as accumulation at G2/M phase at 100 nM after 48 hrs by propidium iodide staining based flow cytometric analysis (reference value: 52.02+/-5.9%); assay type: functional
MCF7 [17] = test: Cell cycle arrest in human MCF7 cells assessed as appearance of polyploidy at 100 nM after 48 hrs by propidium iodide staining based flow cytometric analysis (reference value: 8.33+/-2.5%); assay type: functional
MCF7 [18] = test: Cell cycle arrest in human MCF7 cells assessed as accumulation at G1 phase at 100 nM after 48 hrs by propidium iodide staining based flow cytometric analysis (reference value: 60.22+/-3.1%); assay type: functional

SMILES	IC50 (MDA-MB-231 [1])	Activity (MDA-MB-231 [2])	IC50 (MCF7 [3])	other results
COc1cc(N2C(=O)[C@H](c3ccccc3)[C@H]2c2ccc(OC)c(OC)c2OC)cc(OC)c1OC	1.96 µM	6.1%	1.12 µM	–
COc1cc(N2C(=O)C(c3ccccc3)C2(c2ccccc2)c2ccccc2)cc(OC)c1OC (stereo unspecified)	–	–	3.84 µM	–
COc1ccc(C2(c3ccccc3)C(c3ccccc3)C(=O)N2c2cc(OC)c(OC)c(OC)c2)cc1 (stereo unspecified)	–	–	0.43 µM	–
COc1ccc(C2(c3ccc(OC)cc3)C(c3ccccc3)C(=O)N2c2cc(OC)c(OC)c(OC)c2)cc1 (stereo unspecified)	–	–	0.64 µM	–
CCOc1ccc([C@@H]2[C@@H](c3ccccc3)C(=O)N2c2cc(OC)c(OC)c(OC)c2)cc1 (relative stereo)	0.83 µM	5.4%	0.22 µM	Activity (MCF7 [4]): 9.49%; Activity (MCF7 [5]): Active; Activity (MCF7 [6]): Active; Activity (MCF7 [7]): 47.53%; Activity (MCF7 [8]): 13.97%; inhibition (Bos taurus): Active; Activity (MCF7 [9]): 7.4%; Activity (MCF7 [10]): 21.18%
COc1cc(N2C(=O)[C@H](c3ccccc3)[C@H]2c2ccc(F)cc2)cc(OC)c1OC (relative stereo)	1.14 µM	0%	0.35 µM	–
COc1cc(N2C(=O)[C@H](c3ccccc3)[C@H]2c2ccc(N(C)C)cc2)cc(OC)c1OC (relative stereo)	5.66 µM	–	0.85 µM	Activity (MCF7 [11]): 10.4%
COc1cc(OC)c([C@@H]2[C@@H](c3ccccc3)C(=O)N2c2cc(OC)c(OC)c(OC)c2)c(OC)c1 (relative stereo)	5.74 µM	0%	18.7 µM	–
COc1cc([C@@H]2[C@@H](c3ccccc3)C(=O)N2c2cc(OC)c(OC)c(OC)c2)cc(OC)c1OC (relative stereo)	65.6 µM	0%	69.8 µM	–
COc1cc(OC)c([C@@H]2[C@@H](c3ccccc3)C(=O)N2c2cc(OC)c(OC)c(OC)c2)cc1OC (relative stereo)	38.9 µM	0%	46.9 µM	–
COc1ccc([C@@H]2[C@@H](c3ccccc3)C(=O)N2c2cc(OC)c(OC)c(OC)c2)cc1OC (relative stereo)	0.53 µM	0%	0.46 µM	Activity (MCF7 [11]): 3%
COc1ccc([C@@H]2[C@@H](c3ccccc3)C(=O)N2c2cc(OC)c(OC)c(OC)c2)cc1Br (relative stereo)	–	–	1.42 µM	–
COc1cc(N2C(=O)[C@H](c3ccccc3)[C@H]2c2ccc3ccccc3c2)cc(OC)c1OC (relative stereo)	–	–	0.44 µM	–
COc1ccc(/C=C/[C@@H]2[C@@H](c3ccccc3)C(=O)N2c2cc(OC)c(OC)c(OC)c2)cc1 (relative stereo)	–	–	1.99 µM	–
COc1ccc([C@@H]2[C@@H](c3ccccc3)C(=O)N2Cc2cc(OC)c(OC)c(OC)c2)cc1 (relative stereo)	–	–	38.6 µM	–
COc1ccc(/C=C\c2cc(OC)c(OC)c(OC)c2)cc1O [COMBRETASTATIN A4]	–	4.3%	0.005 µM	Activity (MCF7 [12]): Active; Activity (MCF7 [13]): Active; Activity (MCF7 [14]): 10.66%; Activity (MCF7 [15]): 9.43%; Activity (MCF7 [16]): 52.02%; Activity (MCF7 [11]): 5.5%; inhibition (Bos taurus): Active; Activity (MCF7 [17]): 8.36%; Activity (MCF7 [18]): 23.57%

— ChEMBL document CHEMBL1828551, “Synthesis, biochemical and molecular modelling studies of antiproliferative azetidinones causing microtubule disruption and mitotic catastrophe” (Eur J Med Chem, 2011)
